# How the values were obtained:
# Type in all cases: functional
# Rhizomucor pusillus = assay: Antimicrobial activity against Rhizomucor pusillus after 24 hrs by broth microdilution checkerboard procedure
# In short: (§1)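 CLSI broth microdilution for filamentous fungi, adapted to checkerboard; 1–3 isolates per species. Final ranges: amphotericin B and azoles 0.004–2 μg/ml; cyclosporine 0.125–8 μg/ml; tacrolimus and rapamycin 0.06–4 μg/ml, with extra runs at 0.001–0.06 μg/ml. Incubated 24 h at 35°C and read spectrophotometrically. MIC is the lowest concentration giving 50% inhibition (amphotericin B alone: 90%). Most tests run in duplicate.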
# Rhizopus arrhizus = assay: Antimicrobial activity against Rhizopus oryzae after 24 hrs by broth microdilution checkerboard procedure; in short: as §1
# [1] = Antimicrobial activity against Rhizopus microsporus after 24 hrs by broth microdilution checkerboard procedure; in short: as §1
# Lichtheimia corymbifera = assay: Antimicrobial activity against Mycocladus corymbiferus after 24 hrs by broth microdilution checkerboard procedure; in short: as §1
# Mucor circinelloides = assay: Antimicrobial activity against Mucor circinelloides after 24 hrs by broth microdilution checkerboard procedure; in short: as §1
SMILES,MIC (Rhizomucor pusillus) [mg/L],MIC (Rhizopus arrhizus) [mg/L],MIC [1] [mg/L],MIC (Lichtheimia corymbifera) [mg/L],MIC (Mucor circinelloides) [mg/L]
CC[C@@H]([C@H](C)O)n1ncn(-c2ccc(N3CCN(c4ccc(OC[C@@H]5CO[C@@](Cn6cncn6)(c6ccc(F)cc6F)C5)cc4)CC3)cc2)c1=O [POSACONAZOLE],0.57,0.57,0.57,0.57,0.57
C[C@@H](c1nc(-c2ccc(C#N)cc2)cs1)[C@](O)(Cn1cncn1)c1ccc(F)cc1F [RAVUCONAZOLE],0.44,0.44,0.44,0.44,0.44
CCC(C)n1ncn(-c2ccc(N3CCN(c4ccc(OCC5COC(Cn6cncn6)(c6ccc(Cl)cc6Cl)O5)cc4)CC3)cc2)c1=O (centres undefined) [ITRACONAZOLE],0.62,0.62,0.62,0.62,0.62

# More lines, now with the values ahead:
MIC (Rhizomucor pusillus) [mg/L],MIC (Rhizopus arrhizus) [mg/L],MIC [1] [mg/L],MIC (Lichtheimia corymbifera) [mg/L],MIC (Mucor circinelloides) [mg/L],SMILES
> 4,≤ 0.5,> 4,≤ 0.5,≤ 0.5,C=CC[C@@H]1/C=C(\C)C[C@H](C)C[C@H](OC)[C@H]2O[C@@](O)(C(=O)C(=O)N3CCCC[C@H]3C(=O)O[C@H](/C(C)=C/[C@@H]3CC[C@@H](O)[C@H](OC)C3)[C@H](C)[C@@H](O)CC1=O)[C@H](C)C[C@@H]2OC [TACROLIMUS ANHYDROUS]
> 4,–,≤ 0.25,> 4,≤ 0.25,CO[C@H]1C[C@@H]2CC[C@@H](C)[C@@](O)(O2)C(=O)C(=O)N2CCCC[C@H]2C(=O)O[C@H]([C@H](C)C[C@@H]2CC[C@@H](O)[C@H](OC)C2)CC(=O)[C@H](C)/C=C(\C)[C@@H](O)[C@@H](OC)C(=O)[C@H](C)C[C@H](C)/C=C/C=C/C=C/1C [SIROLIMUS]
0.125,0.125,0.125,0.125,0.125,C[C@@H]1[C@H](O)[C@@H](C)/C=C/C=C/C=C/C=C/C=C/C=C/C=C/[C@H](O[C@@H]2O[C@H](C)[C@@H](O)[C@H](N)[C@@H]2O)C[C@@H]2O[C@](O)(C[C@@H](O)C[C@@H](O)[C@H](O)CC[C@@H](O)C[C@@H](O)CC(=O)O[C@H]1C)C[C@H](O)[C@H]2C(=O)O [AMPHOTERICIN B]

# Source: ChEMBL document CHEMBL1649535, “In vitro interactions between antifungals and immunosuppressive drugs against zygomycetes” (2009)
